# Assay outcomes (PubChem)
# KCNK3 inh – human KCNK3 channel inhibition, primary screen | O14649 | CHO-KCNK3 thallium flux, FluxOR fluorescence; active compounds read low | B-score at 10 µM | hit rate 0.84% among 340,000;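 active means B-score under library mean minus 4 SD, starting fluorescence ratio at most library mean plus 5 SD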;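 further: more negative B-score means stronger inhibition of thallium flux through KCNK3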
# Target sequence (O14649 whole entry, looked up): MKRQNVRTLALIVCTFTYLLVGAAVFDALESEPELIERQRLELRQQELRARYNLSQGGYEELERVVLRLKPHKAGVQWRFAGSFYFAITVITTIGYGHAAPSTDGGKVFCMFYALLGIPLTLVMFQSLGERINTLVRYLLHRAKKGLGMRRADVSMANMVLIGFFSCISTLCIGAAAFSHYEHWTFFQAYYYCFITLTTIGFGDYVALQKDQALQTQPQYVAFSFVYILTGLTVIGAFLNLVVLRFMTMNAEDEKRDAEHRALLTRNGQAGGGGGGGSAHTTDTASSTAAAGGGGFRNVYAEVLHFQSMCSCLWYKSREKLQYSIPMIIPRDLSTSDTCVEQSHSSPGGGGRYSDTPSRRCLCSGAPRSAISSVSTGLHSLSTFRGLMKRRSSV
# KCNQ1 block – human KCNQ1 channel inhibition; B-score at 10 µM; hit rate 1.3% among 310,000; CHO-K1 KCNQ1, FluxOR thallium flux fluorescence; active compounds read high; AID 2642; P51787;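 active means compounds whose thallium flux B-score, printed positive for inhibition, exceeds three library SD while starting fluorescence stays within three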;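 further: channel opened by potassium depolarization with thallium stimulus after 20 min compound exposure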
# Kir21 inh – Kir2.1 (mouse) channel inhibition; B-score at 10 µM; hit rate 0.85% among 310,000; HEK293-Kir2.1, FluxOR thallium flux fluorescence; active compounds read low; AID 1672;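 active means fluorescence ratio B-score at or below minus 3 SD of library scores, with starting-brightness B-score within 2 SD, cut at about -4.2 in these data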;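 further: channel flux triggered by added potassium and thallium sulfate stimulus; B-score of peak minus minimum fluorescence over baseline after thallium stimulus; more negative B-score means stronger Kir2.1 block with less thallium influx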
# KCNK9 block – inhibitors of human KCNK9 two-pore domain potassium channel | Q9NPC2 | HEK293 KCNK9, FluxOR thallium flux fluorescence; active compounds read low | B-score at 10 µM | hit rate 1.2% among 310,000;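 active means ratio B-score over 3 SD below the library mean, with starting fluorescence within 5 SD of its mean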;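 further: negative B-score means less thallium flux so channel inhibition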
# hERG protect – compounds protecting human hERG from proarrhythmic drug block; CHO-hERG, FluxOR thallium flux, dofetilide IC70 present; hit rate 0.51% among 310,000; AID 1511; Q12809; activation (rescue from dofetilide block), less the hit threshold, % at 10 µM;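 active means activation above the mean of controls blocked by dofetilide plus 5 SD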;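 further: thallium influx through hERG after potassium depolarization seen as dye fluorescence rise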
# KCNQ1 pot – potentiates or activates the human KCNQ1 potassium channel | CHO-K1 KCNQ1, thallium flux FluxOR fluorescence; active compounds read high | hit rate 0.35% among 310,000 | AID 2648 | B-score at 10 µM;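 active means fluorescence ratio B-score, a plate-corrected score, at least three library SD, with initial intensity B-score within 5 SD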
#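 Assay system: CHO-K1 cells stably expressing KCNQ1; Medium: assay buffer with matched DMSO; Also added: K+/Tl+ depolarizing stimulus; Dosing: single dose; Timing: dye 90 min, compound 20 min, room temperature; Measured by: kinetic FluxOR thallium fluorescence, 10-s 1-Hz baseline, 110-s post-stimulus read; Read-out: peak-minus-minimum fluorescence over initial fluorescence, negative-control normalized, B-scored.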
# KCNK9 block conf – human KCNK9 inhibitor confirmation; shares compounds with KCNK9 block; HEK293 KCNK9 cells, FluxOR thallium flux fluorescence; inhibition, % at 10 µM; hit rate 43% among 4,900;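 active means thallium signal inhibited by more than 5 SD of the compound-free buffer control wells, on both duplicate plates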;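 further: 0% = assay buffer control wells without compound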
# Kir2-1 spec – tests whether KCNK9 modulators also affect mouse Kir2.1 | inhibition, % at 10 µM | hit rate 4% among 4,900 | shares compounds with KCNK9 block | Kir2.1 cells, FluxOR thallium flux fluorescence;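 active means thallium signal drop more than 5 SD beyond the mean of the no-compound control wells, seen in both duplicate plates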;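 further: signal is fluorescence rise after thallium addition divided by baseline fluorescence; plate controls were assay buffer only for no effect and full block by chlorpromazine control for full effect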
# HEK293 Tl ctr – second counter-screen for KCNK9 modulators: effect in non-induced cells | shares compounds with KCNK9 block | non-induced KCNK9-HEK293, FluxOR thallium flux | inhibition, % at 10 µM | hit rate 40% among 4,900 | AID 492997;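 active means thallium signal drop beyond 5 SD of the untreated control mean, on both duplicate plates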;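 further: plate controls were buffer only IC0 wells for no effect and SID17386958 at its maximal inhibitory level for full effect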
# * = called active by the depositor; i = inactive; · = no result shown. This is a sample that favours compounds with a hit; in the whole collection about 3.8% have one here.
SMILES,KCNK3 inh,KCNQ1 block,Kir21 inh,KCNK9 block,hERG protect,KCNQ1 pot,KCNK9 block conf,Kir2-1 spec,HEK293 Tl ctr
CN(C)S(=O)(=O)c1cccc2nsnc12,i,i,0.21,i,-1,i,·,·,·
Cc1nc2c(-c3ccc(F)cc3)c(C)nn2c(C)c1CCC(=O)Nc1ccccc1F,i,i,0.19,i,-4,i,·,·,·
NS(=O)(=O)c1ccc(N2N=C(c3ccccc3)CC2c2ccccc2Cl)cc1 (centres undefined),i,·,·,·,·,·,·,·,·
CC(C)(C)NC(=S)NC(=O)C12CCC3CC(CC(C3)C1)C2,i,i,-1.2,i,-2,i,i,i,i
COc1ccc(S(=O)(=O)Nc2c(C)n(C)n(-c3ccccc3)c2=O)cc1C(=O)O,i,i,0.34,i,-2,i,·,·,·
CC(C)OCCCNC(=O)C1CCN(S(=O)(=O)N2CCCC2)CC1,i,i,-0.03,-8.1*,-21,i,i,i,i
CCCCOC(=O)c1ccc(NC(=O)c2ccccc2OC)cc1,i,i,-0.67,-9.2*,-9,i,74%*,i,32%*
Cc1ccc(N=Cc2cc(Br)cc(Cl)c2O)cc1,i,i,1.7,i,-5,i,·,·,·
CCOc1ccc(NS(=O)(=O)c2ccc(C(=O)N3CCCCCC3)cc2)cc1,i,i,-0.28,i,-11,i,i,i,i
O=C(Oc1ccc2ccccc2c1Cl)N1CCCC1,i,i,-0.55,i,-10,i,·,·,·
NC(=O)c1ccc(/C(N)=N/S(=O)(=O)c2cc(C(F)(F)F)cc(C(F)(F)F)c2)cc1,i,i,0.44,i,-6,i,·,·,·
O=C(OCCN1CCN(c2ncc(C(F)(F)F)cc2Cl)CC1)c1ccc(F)cc1,i,i,-0.08,i,-8,i,·,·,·
Oc1c(CN2CCOCC2)cc(CN2CCOCC2)c(O)c1CN1CCOCC1,i,·,·,·,·,·,·,·,·
COc1ccc(NC(=O)c2ccc(-c3ccc([N+](=O)[O-])cc3)o2)cc1OC,i,i,-0.13,-16*,-8,i,56%*,i,26%*
Cc1ccc2c(c1)N(C(=O)c1ccco1)C(C)(C)c1ssc(=S)c1-2,i,i,0.58,-8.3*,-1,i,38%*,i,30%*
COc1cccc(-c2nn(C)c3sc(C(=O)NCc4ccc(C)o4)cc23)c1,i,i,-1.7,-14*,-20,i,48%*,i,30%*
O=C(COc1cccc(C(F)(F)F)c1)N1CCN(c2ccc(O)cc2)CC1,i,i,-0.02,i,-14,i,·,·,·
O=C(COc1ccc([N+](=O)[O-])cc1)N/N=C/c1cc([N+](=O)[O-])ccc1N1CCOCC1,i,i,0.13,i,-3,i,·,·,·
Cc1sc2nc(SCc3ccc(C(=O)O)cc3)n(Cc3ccco3)c(=O)c2c1C,i,i,1.8,i,-16,i,i,i,i
Cc1ccc(-c2[nH]ncc2/C=C(\C#N)C(=O)NC2CCCCC2)cc1,i,i,0.6,i,-12,i,i,i,i
Cc1ccc(NC(=O)c2cccc(OCc3c(C)noc3C)c2)c(C)c1,i,i,0.03,i,-11,i,·,·,·
C=CCN(c1ccccc1)S(=O)(=O)c1cccc(C(=O)N(CC)CC(=O)Nc2c(F)cccc2F)c1,i,i,0.72,i,-9,i,·,·,·
O=C(NCCCN1CCCC1=O)c1c(O)nc2sccn2c1=O,i,i,-0.06,i,-7,i,·,·,·
O=CN(Cc1nc2ccccc2[nH]1)c1ccc(C(=O)O)cc1,i,·,·,·,·,·,·,·,·
